Here are results for 16 compounds from ChEMBL document CHEMBL3044760, “Synthesis and insecticidal activity of heptafluoroisopropyl-containing benzoylphenylurea structures” (2010).

The subject of assay [1] is Mythimna separata. In words: Insecticidal activity against Mythimna separata (Oriental armyworm) second-instar larvae reared on compound pre-treated corn disks assessed as larval mortality at 0.125 mg/L measured 7 days post compound treatment by leaf-dip method. In kind it is functional. In short, it runs like this:
(§1)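 Leaf-dip: corn disks dipped 5 s in test solution, air-dried on filter paper, set on agar in 7 cm Petri dishes, with water-dipped disks as controls. Ten second-instar larvae per disk; dishes sealed with ventilated lids and stored inverted. Mortality scored at 7 days and corrected by Abbott's formula when needed. Diflubenzuron run under the same conditions.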

Assay [2] concerns Mythimna separata. Briefly: Insecticidal activity against Mythimna separata (Oriental armyworm) second-instar larvae reared on compound pre-treated corn disks assessed as larval mortality at 0.25 mg/L measured 7 days post compound treatment by leaf-dip method. In kind it is functional. In short, it runs like this: as §1
A further assay concerns Plutella xylostella. In words: Insecticidal activity against Plutella xylostella (diamondback moth) […] using 5% compound EC formulation at 37.5 g of ai/ha measured after 7 days field trial. In kind it is functional.
The subject of assay [3] is Bemisia tabaci. Briefly: Insecticidal activity against Bemisia tabaci (sweet potato whitefly) nymphs assessed as effect on larval pupation. Type of assay: functional, organism-based.
The subject of assay [4] is Spodoptera littoralis. In words: Insecticidal activity against Spodoptera littoralis worm third-instar larvae grown on compound pre-treated caster bean leaves assessed as larval weight gain at 0.5 mg of ai/L measured 8 days post compound treatment relative to untreated control. Type of assay: functional.
Assay [5] relates to Spodoptera littoralis. In words: Insecticidal activity against Spodoptera littoralis worm third-instar larvae grown on compound pre-treated caster bean leaves assessed as larval weight gain at 0.25 mg of ai/L measured 8 days post compound treatment relative to untreated control. In kind it is functional.
For assay [6], the system named is Spodoptera littoralis. Briefly: Insecticidal activity against Spodoptera littoralis worm third-instar larvae grown on compound pre-treated caster bean leaves assessed as larval mortality at 0.5 mg of ai/L measured 8 days post compound treatment. Type of assay: functional. In short, it runs like this:
(§2)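 Castor bean leaves treated at 0.25 or 0.5 mg ai/L formulation and fed to S. littoralis third instars (11 ± 1 mg) for 4 days, then moved to untreated leaves for 4 more days. Larval mortality scored at day 4 and day 8.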

Assay [7] has as its system Spodoptera littoralis. Briefly: Insecticidal activity against Spodoptera littoralis worm third-instar larvae grown on compound pre-treated caster bean leaves assessed as larval mortality at 0.25 mg of ai/L measured 8 days post compound treatment. Type of assay: functional. In short, it runs like this: as §2
The next assay has as its system Pieris rapae. Briefly: Insecticidal activity against imported cabbage worm measured 7 days after application of compound at 2000 diluent 5% EC. In kind it is functional, organism-based.
Another assay deals with Cnaphalocrocis medinalis. In words: Insecticidal activity against rice leaf roller third-instar larvae using 5% compound EC formulation at 25 g of ai/ha measured after 10 days field plot trial. Type of assay: functional, organism-based.
Assay [8] concerns Spodoptera littoralis. In words: Insecticidal activity against Spodoptera littoralis worm third-instar larvae grown on compound pre-treated caster bean leaves assessed as larval mortality at 0.5 mg of ai/L measured 4 days post compound treatment. In kind it is functional. The essentials:
as §2

Assay [9] deals with Spodoptera littoralis. In words: Insecticidal activity against Spodoptera littoralis worm third-instar larvae grown on compound pre-treated caster bean leaves assessed as larval mortality at 0.25 mg of ai/L measured 4 days post compound treatment. In kind it is functional. The essentials: as §2
The test system of assay [10] is Mythimna separata. In words: Insecticidal activity against Mythimna separata (Oriental armyworm) second-instar larvae reared on compound pre-treated corn disks assessed as larval mortality at 15.625 mg/L measured 7 days post compound treatment by leaf-dip method. In kind it is functional. The essentials:
as §1

The subject of assay [11] is Mythimna separata. Briefly: Insecticidal activity against Mythimna separata (Oriental armyworm) second-instar larvae reared on compound pre-treated corn disks assessed as larval mortality at 31.25 mg/L measured 7 days post compound treatment by leaf-dip method. Type of assay: functional. In short, it runs like this: as §1
In assay [12] the test system is Bemisia tabaci. In words: Insecticidal activity against Bemisia tabaci (sweet potato whitefly) nymphs assessed as suppression of larval pupation at 0.3 mg of ai/ha. Type of assay: functional, organism-based.
Assay [13] concerns Spodoptera littoralis. In words: Insecticidal activity against Spodoptera littoralis worm third-instar larvae grown on compound pre-treated caster bean leaves assessed as larval weight gain at 0.5 mg of ai/L as Rimon EC formulation measured 8 days post compound treatment relative to untreated control. In kind it is functional.
Assay [14] concerns Spodoptera littoralis. In words: Insecticidal activity against Spodoptera littoralis worm third-instar larvae grown on compound pre-treated caster bean leaves assessed as larval mortality at 0.5 mg of ai/L as Rimon EC formulation measured 8 days post compound treatment. Type of assay: functional. The essentials: as §2
For assay [15], the system named is Spodoptera littoralis. Briefly: Insecticidal activity against Spodoptera littoralis worm third-instar larvae grown on compound pre-treated caster bean leaves assessed as larval mortality at 0.5 mg of ai/L as Rimon EC formulation measured 4 days post compound treatment. Type of assay: functional. The essentials: as §2
Assay [16] concerns Mythimna separata. In words: Insecticidal activity against Mythimna separata (Oriental armyworm) second-instar larvae reared on compound pre-treated corn disks assessed as larval mortality at 10 mg/L measured 7 days post compound treatment by leaf-dip method. In kind it is functional. In short, it runs like this: as §1
The subject of assay [17] is Mythimna separata. Briefly: Insecticidal activity against Mythimna separata (Oriental armyworm) second-instar larvae reared on compound pre-treated corn disks assessed as larval mortality at 12.5 mg/L measured 7 days post compound treatment by leaf-dip method. Type of assay: functional. The essentials:
as §1

The test system of assay [18] is Mythimna separata. In words: Insecticidal activity against Mythimna separata (Oriental armyworm) second-instar larvae reared on compound pre-treated corn disks assessed as larval mortality at 62.5 mg/L measured 7 days post compound treatment by leaf-dip method. In kind it is functional. In short, it runs like this:
as §1

The subject of assay [19] is Mythimna separata. Briefly: Insecticidal activity against Mythimna separata (Oriental armyworm) second-instar larvae reared on compound pre-treated corn disks assessed as larval mortality at 5 mg/L measured 7 days post compound treatment by leaf-dip method. Type of assay: functional. The essentials: as §1
Assay [20] deals with Mythimna separata. In words: Insecticidal activity against Mythimna separata (Oriental armyworm) second-instar larvae reared on compound pre-treated corn disks assessed as larval mortality at 50 mg/L measured 7 days post compound treatment by leaf-dip method. Type of assay: functional. In short, it runs like this:
as §1

Calls of active or inactive are those of the source. The rule behind the calls is not given here. Bounds are passed on as bounds.

A word on the mortality: it is the share of the test organisms that died. As to `Cc1cc(C(F)(C(F)(F)F)C(F)(F)F)cc(C)c1NC(=O)NC(=O)c1c(F)cccc1F`, the mortality at 0.125 µg/mL with Mythimna separata [1] is 50%. The mortality at 0.25 µg/mL in the assay on Mythimna separata [2] was 80%. The Activity with Plutella xylostella was above 92%; in the assay on Spodoptera littoralis [4], 31%; in the assay on Spodoptera littoralis [5] it was 45%. The outcome in the assay with Bemisia tabaci [3] was inactive. Moreover, the mortality is recorded as 78% in the assay on Spodoptera littoralis [6], 36% in the assay with Spodoptera littoralis [7], 18% in the assay with Spodoptera littoralis [8] and 8% in the assay on Spodoptera littoralis [9]. The result with Pieris rapae and with Cnaphalocrocis medinalis was Active.

`O=C(NC(=O)c1c(F)cccc1F)Nc1ccc(C(F)(C(F)(F)F)C(F)(F)F)cc1`: in the assay with Mythimna separata [10], the mortality at 15.625 µg/mL turned out to be 43.3%. Moreover, the mortality at 31.25 µg/mL in the assay with Mythimna separata [11] was 100%.

On to `O=C(NC(=O)c1c(F)cccc1F)Nc1ccc(OC(F)(F)C(F)OC(F)(F)F)c(Cl)c1` (stereo unspecified) [NOVALURON], for which the outcome with Bemisia tabaci [12] was Active. In addition, the Activity with Spodoptera littoralis [13] is listed as 44%. Further, the results for the mortality in the assay with Spodoptera littoralis [14] and with Spodoptera littoralis [15] were 78% and 6%, respectively.

Regarding `O=C(NC(=O)c1c(F)cccc1F)Nc1ccc(C(F)(C(F)(F)F)C(F)(F)F)c(Cl)c1`, the mortality at 15.625 µg/mL in the assay on Mythimna separata [10] amounted to 86.6%. The mortality at 31.25 µg/mL in the assay on Mythimna separata [11] was 100%.

As to `O=C(NC(=O)c1c(F)cccc1F)Nc1ccc(C(F)(C(F)(F)F)C(F)(F)F)c(Br)c1`, the mortality at 15.625 µg/mL with Mythimna separata [10] worked out at 46.6%. For the same compound, the mortality at 31.25 µg/mL in the assay with Mythimna separata [11] amounted to 100%.

On to `Cc1cc(C(F)(C(F)(F)F)C(F)(F)F)ccc1NC(=O)NC(=O)c1c(F)cccc1F`, for which the mortality at 15.625 µg/mL with Mythimna separata [10] was 56.6%. For the same compound, the mortality at 31.25 µg/mL in the assay with Mythimna separata [11] stood at 100%.

As for `O=C(NC(=O)c1ccccc1)Nc1ccc(C(F)(C(F)(F)F)C(F)(F)F)cc1`, the mortality at 10 µg/mL in the assay with Mythimna separata [16] stood at 68.1%. For the same compound, the mortality at 12.5 µg/mL with Mythimna separata [17] was 100%. Moreover, the result in the assay on Bemisia tabaci [3] was inactive. Also, the Activity in the assay on Spodoptera littoralis [4] is on record as 94%; with Spodoptera littoralis [5], 69%. For the same compound, the mortality in the assay on Spodoptera littoralis [6] was determined as 22%; in the assay with Spodoptera littoralis [7], 14%; in the assay with Spodoptera littoralis [8] it was 18%; with Spodoptera littoralis [9] it was 8%.

Regarding `Cc1ccc(NC(=O)NC(=O)c2c(F)cccc2F)c(C(F)(C(F)(F)F)C(F)(F)F)c1`, the mortality at 62.5 µg/mL in the assay on Mythimna separata [18] was found to be 100%. Also, in the assay with Mythimna separata [11], the mortality at 31.25 µg/mL is 93.3%.

For the compound `O=C(NC(=O)c1c(F)cccc1F)Nc1ccc(C(F)(C(F)(F)F)C(F)(F)F)cc1F`, the mortality at 0.125 µg/mL with Mythimna separata [1] amounted to 63.3%. Also, the mortality at 0.25 µg/mL with Mythimna separata [2] came to 100%.

Take `O=C(NC(=O)c1c(F)cccc1F)Nc1ccc(C(F)(C(F)(F)F)C(F)(F)F)cc1Cl`: in the assay with Mythimna separata [10], the mortality at 15.625 µg/mL came out at 20%. In the assay with Mythimna separata [11], the mortality at 31.25 µg/mL came to 100%.

As to `O=C(NC(=O)c1c(F)cccc1F)Nc1c(F)cc(C(F)(C(F)(F)F)C(F)(F)F)cc1F`, the mortality at 0.125 µg/mL in the assay on Mythimna separata [1] came to 62.7%. Moreover, the mortality at 0.25 µg/mL with Mythimna separata [2] stood at 100%.

Consider `COc1ccc(NC(=O)NC(=O)c2c(F)cccc2F)c(C(F)(C(F)(F)F)C(F)(F)F)c1`, for which, in the assay on Mythimna separata [18], the mortality at 62.5 µg/mL is 100%. Further, the mortality at 31.25 µg/mL in the assay on Mythimna separata [11] turned out to be 86.6%.

With `O=C(NC(=O)c1ccccc1Cl)Nc1ccc(C(F)(C(F)(F)F)C(F)(F)F)cc1`, in the assay with Mythimna separata [16], the mortality at 10 µg/mL was determined as 100%. For the same compound, the mortality at 5 µg/mL in the assay with Mythimna separata [19] came to 66.9%.

In the case of `O=C(NC(=O)c1c(F)cccc1F)Nc1ccc(Cl)cc1` [DIFLUBENZURON], in the assay on Mythimna separata [1], the mortality at 0.125 µg/mL came out at 69.5%. Also, the mortality at 0.25 µg/mL in the assay on Mythimna separata [2] is 100%.

Consider `Cc1cc(C(F)(C(F)(F)F)C(F)(F)F)cc(C)c1NC(=O)NC(=O)c1ccccc1Cl`, for which the mortality at 10 µg/mL in the assay with Mythimna separata [16] worked out at 69.1%. Further, the mortality at 50 µg/mL in the assay on Mythimna separata [20] came to 100%.

As for `O=C(NC(=O)c1c(F)cccc1F)Nc1ccc(Br)cc1C(F)(C(F)(F)F)C(F)(F)F`, the mortality at 15.625 µg/mL with Mythimna separata [10] stood at 56.6%. For the same compound, in the assay on Mythimna separata [11], the mortality at 31.25 µg/mL came to 100%.
